Tested on: MS2 coat protein
Assay: apparent Kd, MS2 coat protein; higher = weaker binding; RNA-MaP array; FMN 200 µM where present
In short: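 The apparent Kd is reported as the median of filtered per-cluster binding-curve fits. To get these curves, designs transcribed by stalled E. coli RNA polymerase on Illumina sequencing-chip clusters were titrated with SNAP-549-labelled MS2 coat protein from 0.7 or 1.5 nM, doubling to 3 µM. Titrations were run without and then with constant ligand in 100 mM Tris-HCl pH 7.5, 80 mM KCl, 4 mM MgCl2, BSA, DTT, yeast tRNA and Tween-20, and green signal was normalised to red-channel RNA signal and control-cluster median Fmax.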

[1] = designed as: OFF switch for flavin mononucleotide, no ligand
[2] = ligand present: flavin mononucleotide, designed as: OFF switch for flavin mononucleotide
[3] = designed as: ON switch for flavin mononucleotide, no ligand
[4] = ligand present: flavin mononucleotide, designed as: ON switch for flavin mononucleotide

Sequence | apparent Kd [1] [nM] | apparent Kd [2] [nM] | apparent Kd [3] [nM] | apparent Kd [4] [nM]
ACAAAUUAGUGAGGAUAUGCAUAAUUUAUAACUGCAGAAGGCACAAACCUCAAGACAUGAGGAUCACCCAUGUGGAAUAUAGAU | 73 | 182 |  | 
AGGUAACAUGAGGAUCACCCAUGUACCAAUAAUGCAGGAUAUCGACACGAAAAUACGUGUCGAGAAGGGCAUGAAA |  |  | 14.1 | 16.4
AGUUAAUAUCGAGGAUAUCUCAUGAAUACAUGAGGAUCACCCAUGUGAAUGGGAGAAGGCGAUAUUAACAGCAUGUUACAUGCA |  |  | 12.6 | 6.52
GAGCGAAAGCUCAAUGUCGAUAGCAGAAGGAUAUGAAAACAUGAAAUAACAUGAGGAUCACCCAUGUAGGAUAUGCUAUCGACU | 7.41 | 14 |  | 
UGGAUGGUAUGAGGAUAUGCGCGUGAAACGCGCGCAGAAGGCAUGUCAAUAGACAUGAGGAUCACCCAUGUACUAUCCAUCCAA |  |  | 114 | 9.65
GAGCGGGAAACAUGAGGAUCACCCAUGUGAUGUAUCCUCACGUAGGAUAUGCACACGAGAAGUGUGCAGAAGGGCGACCCGGUC | 1100 | 1260 |  | 
CGCCACUUAACAGCGGCGCGGUCGAGAAGGGUACAUGAGGAUCACCCAUGUCACGUUCCUCCUGUACAGGAUAUCGUACGGGUA | 65.6 | 117 |  | 
UUGAGGUCAGGAUAUGCAUGGCGGGACUUGCGUCGUGGCGUGGAGAAGGGACAUGAGGAUCACCCAUGUGGAGG | 129 | 94.9 |  | 
GCGUAACAUGAGGAUCACCCAUGUGCCCGAGAAUUCGGGCCGAGAAGGGUGACCGGUCGUUUGGCACAGGAUAUCGACGUUGUG |  |  | 31.5 | 12.7
UUAUACGUUGAGGAUAUGCGAAUUAGUAUAGUUGCAGAAGGCGAUACAUGAGGAUCACCCAUGUUUAUGGGCAU | 194 | 341 |  | 
UCGACCAGCGCCGCUCGAACAUGAGGAUCACCCAUGUACUCCAGAAGGCCGCCCAAGUACGGAGUGGAGGAUAUGGAGGUUCUC |  |  | 39.5 | 25.4
GCGUUGAACGAGAAGGCCAAUACAUGAGGAUCACCCAUGUUAAGUUGUUUUGGAGGAUAUCGAACACAUUCAAUAUUGCAACGC | 6.06 | 5.65 |  | 
GAGUUUACGUUUGUCACUUAGCGAGAGGAUAUGGAAAACAAGACAUGAGGAUCACCCAUGUACUAUCAGAAGGCUCGAGUACGA |  |  | 7.26 | 5.59
CGCUACGUUUCGUAGCAGUGUCAUCGAGAAGGCCCUGACAUGAGGAUCACCCAUGUUGUUACAUGGGAGGAUAUCGAUGAUACC |  |  | 12.2 | 5.25
AGCUAGUCAGGAUAUACGAACACGUCAAAAGACUUGAAGGGACAUGAGGAUCACCCAUGUAGAAGGGACUAGCA | 35.1 | 123 |  | 
AAAUUAGUUGUAGGAUAUCGGUCGAACAUCUCACGAGAAGGGCAACAUGAGGAUCACCCAUGUAGGUCGCCUACGUAAGAUCGC | 5.84 | 6.71 |  | 
UAAUCUGGUCAGGAUAUCGGUGCACAGUGCACAGGAGAAGGGACCACAUGAGGAUCACCCAUGUAGGCUCUCCU | 17.8 | 24.4 |  | 
GUGGUACAUGAGGAUCACCCAUGUUAGGAUAUCGCGUGAGGUAAAACUUACACACACACGAGAAGGGACGACAU | 88.6 | 56.2 |  | 
CGAUAGGACAGAGGAUAUACACAUGAGGAUCACCCAUGUGAUUACAACGCGUAAGCUCCAAACAUGUAGAAGGCUGUCCUAUCG | 17.6 | 20.6 |  | 
CUCGUUAUGUUAGGAUAUGAUGCAUCCCGAUAAUCAGAAGGAACAUGAGGAUCACCCAUGUGACAUUUGGUGAAUACAAGCCAG | 6.79 | 7.96 |  | 
GGGUACAUCGGAGGAUAUCAUGUAGAUACAUGAGGAUCACCCAUGUCGUACGAGAGUACGGAGAUUGAGAAGGCCGAUGUACCG |  |  | 31 | 14.7
UUUCCGCAAGGAUAUACGGGCUGUGCUUUUCAUUUCUUACAACAUGAGGAUCACCCAUGUAGAAGGUGCUUCUU | 208 | 217 |  | 
UGCAUGCUAGGAUAUACGAAACAUUAGGGUUCUUCGUAUGAACAUGAGGAUCACCCAUGUAGAAGGAGCGUGCU | 35.5 | 191 |  | 
AACAGCUCGUCAGGAUAUAUUAUAUUUAUAUGGCUGAAUGUACAUGAGGAUCACCCAUGUAGUUUGUAGAAGGGACGAGCUGAA | 11.6 | 18.9 |  | 
UGUCGGAGCAGAGGAUAUUACAUGAGGAUCACCCAUGUAUGAACCAAUAGCUGUAAACAGCAAUGUAAGAAGGCUGCUCCGACA | 12.7 | 191 |  | 
CCGUAGAGAGGAUAUACAUGAGGAUCACCCAUGUGACAUCGAACGAUGUCGCCUAGUCGUAGAAGGUUCAAACG | 25.4 | 24.8 |  | 
CUUUUGUGAGGAUAUCAGUAGUAAAUAAAUAAAAUAACUACUGAGAAGGCACAUGAGGAUCACCCAUGUUCCUC | 35.8 | 223 |  | 
GGAUGACAAAGUCAUCCCUGACGGACAUGAGGAUCACCCAUGUAGGAUAUGCUACUCAAAGAGUAGCAGAAGGACAUGUGUCUU | 35.5 | 206 |  | 

Sequence | apparent Kd [1] [nM] | apparent Kd [2] [nM] | apparent Kd [3] [nM] | apparent Kd [4] [nM]
CGGUAACAUGAGGAUCACCCAUGUGAGGAUAUCGUACGUUCGUCGAAAGACGAUCGUACGAGAAGGCAUGACCG | 47.5 | 22.2 |  | 
AAGAAGUGAGGAUAUGCUGCUCGUCACUUGCGUGAUGAGUAGCAGAAGGCACAUGAGGAUCACCCAUGUGGAAG | 33.9 | 47.8 |  | 
AGUGGCUACACAGGAUAUCCCAGCCUCUUGGUGGGAGAAGGGUGAGGUCAGAGACAUGAGGAUCACCCAUGUCUUACAGGAGGA |  |  | 15.8 | 8.33
GGUGGACAUGAGGAUCACCCAUGUGAGGAUAUCGGCCGGUUCGUGGUGGCUGGCCUCUCGAGAAGGCGCAUAGU | 58.1 | 71.9 |  | 
UAAUCAUGUCCGUAUGUUUUCAGAGAGGAUAUACAUGCGGGCACCUUAACAUGAGGAUCACCCAUGUAGAAGGCUCUGAAAAUG | 97.3 | 22.5 |  | 
UUUUGAUGAGGAUAUCGAGGUUAGUACAUGAGGAUCACCCAUGUUAUCCAGGUGUCGGUUCGAGAAGGUAUUGGAC | 18.5 | 22.9 |  | 
UAUAGUGGCGUAGGAUAUCUGCGUACAUGAGGAUCACCCAUGUCUCCCAGCAGCUGAUCUGGGACAGAGAAGGGCGACCGCAUA |  |  | 157 | 63.6
GGAGCCGGCACCGAGGAUAUUCAUAUUAAAACAUGAGGAUCACCCAUGUAGGCCAGAAGGCUUUGGGAGAAGGCGGAUCGGCUCG |  |  | 604 | 38.7
CUGUCGAUAUCAGGAUAUCGUUUACAUACAUGAGGAUCACCCAUGUAGAUGAUCAGCCUAAUAUACGAGAAGGGAUAACGAUAG |  |  | 10.2 | 9.04
UCCUGGCGAGGAUAUACAAAGAUUUUUUCGUUUUGUUACGAACAUGAGGAUCACCCAUGUAGAAGGUGCUGCUG | 204 | 193 |  | 
GGGUACAGUGAGAAGGUCUGCGGAUUCCUUAACAUGAGGAUCACCCAUGUAGAAGGAUAUCACAGGUAAAGGUCGGCUAACGAU | 5.36 | 6.58 |  | 
AUAUAGAUGGUCAGGAUAUGCUAGUGGUAACAGUAGCAGAAGGGACAUGAGGAUCACCCAUGUGGAUACUGCUC | 23.9 | 93.6 |  | 
CUCUAUCAUGUAGGAUAUGCGUGUCGAAGCUAUGCAGAAGGACAUGAGGAUCACCCAUGUCUUUCUGUCUGCGGACGGACAGGG | 14.9 | 18.2 |  | 
AUGACAUGCACAGGAUAUUAGGCGCAGUACAGAUAAGAAGGGUGGAUCAGCAUACAUGAGGAUCACCCAUGUUGUUGUAACAUG |  |  | 350 | 183
UGUCGGAGCAGAGGAUAUUACAUGAGGAUCACCCAUGUAUGAACCAAUAGCUGGAAACAGCAAUGCAAGAAGGCUGCUCCGACA | 5.05 | 6.53 |  | 
UUGUGCUUAGAGAAGGUUCAAACUACAUAUUGCGCACAUGAGGAUCACCCAUGUUGGUGAAUAAGAAAGGAUAUUUGACUGUAC | 118 | 85.2 |  | 
UACAUGAGGAUCACCCAUGUUUUGUCGUGUAUGGUAUUUAUCUAGGAUAUCAUUUUAUUUAGUUAUGAGAAGGAGAAUAUUAAU | 28.9 | 34.4 |  | 
AGUUUUUAUGUCAGGAUAUCAGUAGGUCUCCCGGAUGAGAAGGGACAUGAGGAUCACCCAUGUAACCAAAGAGC | 15.6 | 18.5 |  | 
GGAUGACAAAGUCAUCCUAUUCGAACAUGAGGAUCACCCAUGUAGGAUAUGGUACUCAAAGAGUACCAGAAGGACAUGUGCUUU | 36.2 | 127 |  | 
AAGGUAUACUGAGGAUAUCCGUGGGUAUAUGGGUCUAGGAACAUGAGGAUCACCCAUGUUCCCUAGGAGAAGGCAGGACAUUAA | 25 | 33.6 |  | 
AGUAAGAUGCAGAAGGUGUUAGCUAGAGCUACGACAUGAGGAUCACCCAUGUACUAGAAACAGUACAAGGAUAUGCAUCUUACU |  |  | 18.4 | 6.43
AACAUACAUGAGGAUCACCCAUGUUCCGGCAGGACAGGAUAUACAUCGAAAGUGUUAUAAGUAGAAGGGUCAUAAA |  |  | 77.8 | 71.2
AUCAGCUUGUCAGGAUAUACGUCACUGCGUCAGCAGUGUGGUAAGAUCACAUGAGGAUCACCCAUGUAGAAGGGACGAGCUGAU | 12.9 | 321 |  | 
UGGUACAUCGGAGGAUAUCGUGUGUAAACAUGAGGAUCACCCAUGUCGUACGAGAGUACGUAGAUCGAGAAGGCCGAUGUACCU |  |  | 17.2 | 14.7
UGUCAAGCAGGAUAUGCACGUAAUAACAUGAGGAUCACCCAUGUGACCGAUUUAUAUUUUGCAGAAGGGCUUGUUU | 79.7 | 78.2 |  | 
GUAGAGUAGUGAGGAUAUACGAGUACGAUAGUACGGCGAUCCAAUAAUACAUGAGGAUCACCCAUGUAGAAGGCACUUCUCUAC | 8.53 | 98.7 |  | 
CAGUGCAAUGUAGGAUAUGCUCAGGAAUACUGAGCAGAAGGACAUGAGGAUCACCCAUGUAAAAUGAAAGAUAAUAAAGCACUG | 16.1 | 51 |  | 

Source: the EternaBench riboswitch data
